Measurements from ChEMBL document CHEMBL6078676, “In Vitro and In Vivo Leishmanicidal Activity of Beauvericin” (J Nat Prod, 2024).
≈ marks a conversion by molar mass, not a printed value. Calls of active or inactive are those of the source. The rule behind the calls is not given here.

Legend:
Leishmania amazonensis [1] = experiment: Antileishmanial activity against Leishmania amazonensis IFLA/BR/67/PH8 promastigote assessed as parasite killing incubated for 24 hrs; type: functional, organism-based; settings: IFLA/BR/67/PH8, 24 h
How it was run: (§1)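 Axenic parasites (5 × 10^6/well) were exposed for 24 h to increasing concentrations of compound dissolved in DMSO. MTT (5 mg/mL) was added for 3 h and the reaction stopped with 20% SDS. Formazan was read at 600 nm against a 650 nm reference to give EC50. Leishmania grew in supplemented M199 pH 7.4 at 25 °C; T. cruzi Y epimastigotes grew in LIT with 10% FBS at 28 °C.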

Leishmania amazonensis [2] = experiment: Antileishmanial activity against Leishmania amazonensis IFLA/BR/67/PH8 intracellular amastigote assessed as parasite killing incubated for 24 hrs; type: functional, organism-based; settings: IFLA/BR/67/PH8, 24 h
Leishmania braziliensis [3] = experiment: Antileishmanial activity against Leishmania braziliensis MHOM/BR/91/H3227 promastigote assessed as parasite killing incubated for 24 hrs; type: functional, organism-based; settings: MHOM/BR/91/H3227, 24 h; how it was run: as §1
Leishmania braziliensis [4] = experiment: Antileishmanial activity against Leishmania braziliensis MHOM/BR/91/H3227 intracellular amastigote assessed as parasite killing incubated for 24 hrs; type: functional, organism-based; settings: MHOM/BR/91/H3227, 24 h
Trypanosoma cruzi = experiment: Antitrypanosomal activity against Trypanosoma cruzi Y epimastigote assessed as parasite killing incubated for 24 hrs; type: functional, organism-based; how it was run: as §1
[5] = Cytotoxicity against mouse BMDM cells assessed as cell viability incubated for 24 hrs by MTT assay; type: toxicity, cell-based
How it was run: (§2)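 MTT viability after 24 h exposure to increasing concentrations (DMSO solution) gave CC50. BMDM (4 × 10^5/well) were differentiated for 7 days from female BALB/c marrow in RPMI with 20% FBS and 30% L929 supernatant. L929 fibroblasts (5 × 10^4/well) were in supplemented RPMI. Both were held at 37 °C, 5% CO2. Read at 600/650 nm after 3 h MTT and SDS stop.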

[6] = Cytotoxicity against mouse L929 cells assessed as cell viability measured for 24 hrs by MTT assay; type: toxicity, cell-based; how it was run: as §2
[7] = Selectivity index, ratio of CC50 for cytotoxicity against mouse BMDM cells assessed as cell viability to EC50 for antileishmanial activity against Leishmania amazonensis IFLA/BR/67/PH8 promastigote assessed as parasite killing; type: toxicity, cell-based; settings: read-out: Ratio CC50/EC50
How it was run: (§3)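 Ratio of 24 h MTT CC50 in BALB/c BMDM to Leishmania EC50.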

[8] = Selectivity index, ratio of CC50 for cytotoxicity against mouse BMDM cells assessed as cell viability to EC50 for antileishmanial activity against Leishmania amazonensis IFLA/BR/67/PH8 intracellular amastigote; type: toxicity, cell-based; settings: read-out: Ratio CC50/EC50; how it was run: as §3
[9] = Selectivity index, ratio of CC50 for cytotoxicity against mouse BMDM cells assessed as cell viability to EC50 for antileishmanial activity against Leishmania braziliensis MHOM/BR/91/H3227 promastigote assessed as parasite killing; type: toxicity, cell-based; settings: read-out: Ratio CC50/EC50; how it was run: as §3
[10] = Selectivity index, ratio of CC50 for cytotoxicity against mouse BMDM cells assessed as cell viability to EC50 for antileishmanial activity against Leishmania braziliensis MHOM/BR/91/H3227 intracellular amastigote assessed as parasite killing; type: toxicity, cell-based; settings: read-out: Ratio CC50/EC50; how it was run: as §3
[11] = Selectivity index, ratio of CC50 for cytotoxicity against mouse L929 cells assessed as cell viability to EC50 for antitrypanosomal activity against Trypanosoma cruzi Y epimastigote assessed as parasite killing; type: toxicity, cell-based; settings: read-out: Ratio CC50/EC50
How it was run: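 Ratio of 24 h MTT CC50 in L929 fibroblasts to T. cruzi Y epimastigote EC50.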

Leishmania amazonensis [12] = experiment: Induction of membrane morphological changes in Leishmania amazonensis IFLA/BR/1967/PH8 promastigote upto 1.2 uM incubated for 24 hrs by optical microscopic analysis; type: functional, organism-based
Leishmania amazonensis [13] = experiment: Induction of membrane morphological changes in Leishmania amazonensis IFLA/BR/67/PH8 promastigote assessed as shortening of cell body at 2.4 to 9.6 uM incubated for 24 hrs by optical microscopic analysis; type: functional, organism-based; settings: dose 2.4-9.6 µM
Leishmania amazonensis [14] = experiment: Induction of membrane morphological changes in Leishmania amazonensis IFLA/BR/67/PH8 promastigote assessed as rounding of cell body at 2.4 to 9.6 uM incubated for 24 hrs by optical microscopic analysis; type: functional, organism-based; settings: dose 2.4-9.6 µM
Leishmania amazonensis [15] = experiment: Induction of membrane morphological changes in Leishmania amazonensis IFLA/BR/67/PH8 promastigote assessed as aberrant nuclei 2.4 to 9.6 uM incubated for 24 hrs by optical microscopic analysis; type: functional, organism-based; settings: dose 2.4-9.6 µM
Leishmania amazonensis [16] = experiment: Induction of membrane morphological changes in Leishmania amazonensis IFLA/BR/67/PH8 promastigote assessed as cell debris formation 2.4 to 9.6 uM incubated for 24 hrs by optical microscopic analysis; type: functional, organism-based; settings: dose 2.4-9.6 µM
Leishmania braziliensis [17] = experiment: Induction of membrane morphological changes in Leishmania braziliensis MHOM/BR/91/H3227 assessed as appearance of slender cell bodies at 1.2 to 9.6 uM incubated for 24 hrs by optical microscopic analysis; type: functional, organism-based; settings: dose 1.2-9.6 µM
Leishmania braziliensis [18] = experiment: Induction of membrane morphological changes in Leishmania braziliensis MHOM/BR/91/H3227 assessed as appearance of sperm-like structure at 1.2 to 9.6 uM incubated for 24 hrs by optical microscopic analysis; type: functional, organism-based; settings: dose 1.2-9.6 µM
Leishmania braziliensis [19] = experiment: Induction of membrane morphological changes in Leishmania braziliensis MHOM/BR/91/H3227 assessed as appearance of leaf-like promastigotes at 1.2 to 9.6 uM incubated for 24 hrs by optical microscopic analysis; type: functional, organism-based; settings: dose 1.2-9.6 µM
Leishmania amazonensis [20] = experiment: Antileishmanial activity against Leishmania amazonensis IFLA/BR/67/PH8 amastigotes infected in mouse BMDM cells assessed as inhibition of parasite growth upto 1.6 uM pre-infected in cells for 24 hrs followed by compound addition and measured after 48 hrs by cell imaging analysis; type: functional, organism-based
How it was run: (§4)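 BALB/c BMDM (4 × 10^5) on coverslips were infected with stationary-phase L. amazonensis promastigotes, MOI 5, for 24 h at 34 °C, 5% CO2. After a PBS wash, cells received fresh RPMI with 0.4–1.6 μM. Incubation ran 24 h, 48 h, or 24 + 24 h with fresh medium. Cells were MeOH-fixed and stained; ≥300 cells were counted for infection rate, amastigotes/100 macrophages, and their product, relative to untreated. Two independent assays in triplicate.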

Leishmania amazonensis [21] = experiment: Antileishmanial activity against Leishmania amazonensis IFLA/BR/67/PH8 amastigotes infected in mouse BMDM cells assessed as reduction in infectivity index at 1.6 uM pre-infected in cells for 24 hrs followed by compound addition and measured after 48 hrs; type: functional; parameters: scale not given: the % may be the effect or the level left; how it was run: as §4
Leishmania amazonensis [22] = experiment: Antileishmanial activity against Leishmania amazonensis IFLA/BR/67/PH8 amastigotes infected in mouse BMDM cells at 1.6 uM pre-infected in cells for 24 hrs followed by compound addition and measured after 48 hrs; type: functional, organism-based; how it was run: as §4
Leishmania braziliensis [23] = experiment: Antileishmanial activity against Leishmania braziliensis MHOM/BR/91/H3227 intracellular amastigotes infected in mouse BMDM cells assessed as reduction in infectivity index at 1.6 uM pre-infected in cells for 24 hrs followed by compound addition and measured after 48 hrs by cell imaging analysis; type: functional; parameters: scale not given: the % may be the effect or the level left
How it was run: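 BMDM infected with stationary-phase L. braziliensis promastigotes, MOI 10, for 24 h at 34 °C, 5% CO2. After washing, cells were given 0.4–1.6 μM in fresh RPMI for 48 h. MeOH fixation and staining, then ≥300 host cells counted. Infectivity index (infection rate × amastigotes per 100 macrophages) expressed relative to untreated; two independent assays in triplicate.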

[24] = Cytotoxicity against mouse BMDM cells assessed as cell viability at 1.6 uM incubated for 24 hrs by MTT assay; type: toxicity, cell-based
Leishmania amazonensis [25] = experiment: Antileishmanial activity against Leishmania amazonensis IFLA/BR/67/PH8 amastigotes infected in female BALB/c mouse assessed as reduction in parasite burden at 5 to 10 mg/kg, ip administered for 15 days; type: functional, organism-based; settings: dose 5-10 mg/kg, time 15.0 day
How it was run: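 Female BALB/c mice (35 days old) were infected at the tail base with ~1 × 10^6 stationary-phase L. amazonensis promastigotes. Treatment was 5 or 10 mg/kg/day ip in 150 μL DMSO/0.9% NaCl (1:9), daily for 15 days from week 7 to week 9; vehicle controls, 5 per group. Lesion parasite load was measured by limiting dilution in M199 with wells read after 7 days.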

MDA-MB-231 = experiment: Inhibition of cell migration in human MDA-MB-231 cells; type: functional, cell-based
PC-3 = experiment: Inhibition of cell migration in human PC-3 cells; type: functional, cell-based
Cell membrane = experiment: Induction of cell membrane permeabilization in Leishmania amazonensis IFLA/BR/67/PH8 promastigotes incubated for 24 hrs; type: subcellular
How it was run: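 Promastigotes were incubated 24 h with 1.0 μM. Membrane permeability was measured by ethidium bromide fluorescence against untreated cells.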

HaCaT = experiment: Antiproliferative activity against human HaCaT cells assessed as inhibition of cell proliferation incubated for 72 hrs by MTT assay; type: functional, cell-based
Leishmania amazonensis [26] = experiment: Antileishmanial activity against Leishmania amazonensis IFLA/BR/67/PH8 amastigotes infected in female BALB/c mouse assessed as reduction in mean lesion at 5 mg/kg, topically administered for 32 days and measured after 8 to 13 week; settings: route topical, time 8-13 weeks
Leishmania amazonensis [27] = experiment: Antileishmanial activity against Leishmania amazonensis IFLA/BR/67/PH8 amastigotes infected in female BALB/c mouse assessed as total ulcerated area by measuring delay in ulcer progression at 5 mg/kg, topically administered for 32 days and measured after 8 to 13 week; settings: route topical, time 8-13 weeks
Leishmania amazonensis [28] = experiment: Antileishmanial activity against Leishmania amazonensis assessed as reduction in parasite proliferation at 50 microg/ml incubated for 72 hrs; type: functional; parameters: scale not given: the % may be the effect or the level left; settings: dose 50 µg/ml
Leishmania amazonensis [29] = experiment: Antileishmanial activity against Leishmania amazonensis assessed as reduction in parasite proliferation incubated for 72 hrs; type: functional, organism-based

C[C@@H]1[C@H](O)[C@@H](C)/C=C/C=C/C=C/C=C/C=C/C=C/C=C/[C@H](O[C@@H]2O[C@H](C)[C@@H](O)[C@H](N)[C@@H]2O)C[C@@H]2O[C@](O)(C[C@@H](O)C[C@@H](O)[C@H](O)CC[C@@H](O)C[C@@H](O)CC(=O)O[C@H]1C)C[C@H](O)[C@H]2C(=O)O [AMPHOTERICIN B]
EC50 (Leishmania amazonensis [1]): 200 nM
EC50 (Leishmania amazonensis [2]): 200 nM
EC50 (Leishmania braziliensis [3]): 200 nM
EC50 (Leishmania braziliensis [4]): 200 nM
EC50 (Trypanosoma cruzi): 2230 nM

CC(C)[C@H]1OC(=O)[C@H](Cc2ccccc2)N(C)C(=O)[C@@H](C(C)C)OC(=O)[C@H](Cc2ccccc2)N(C)C(=O)[C@@H](C(C)C)OC(=O)[C@H](Cc2ccccc2)N(C)C1=O
EC50 (Leishmania amazonensis [1]): 1200 nM
EC50 (Leishmania amazonensis [2]): 800 nM
EC50 (Leishmania braziliensis [3]): 900 nM
EC50 (Leishmania braziliensis [4]): 600 nM
CC50 at 24 h [5]: 17800 nM
EC50 (Trypanosoma cruzi): 3400 nM
CC50 at 24 h [6]: 45500 nM
selectivity ratio [7]: 14.8
selectivity ratio [8]: 22.3
selectivity ratio [9]: 19.8
selectivity ratio [10]: 29.7
selectivity ratio [11]: 13.4
Activity (Leishmania amazonensis [12]): Active
Activity (Leishmania amazonensis [13]): Active
Activity (Leishmania amazonensis [14]): Active
Activity (Leishmania amazonensis [15]): Active
Activity (Leishmania amazonensis [16]): Active
Activity (Leishmania braziliensis [17]): Active
Activity (Leishmania braziliensis [18]): Active
Activity (Leishmania braziliensis [19]): Active
Activity (Leishmania amazonensis [20]): Active
Activity (Leishmania amazonensis [21]): 95%
Activity (Leishmania amazonensis [22]): Active
Activity (Leishmania braziliensis [23]): 89%
Activity [24]: Non-toxic
Activity (Leishmania amazonensis [25]): Active
inhibition (MDA-MB-231): Active
inhibition (PC-3): Active
Activity (Cell membrane): Active
IC50 (HaCaT): 3900 nM
Activity (Leishmania amazonensis [26]): inactive
Activity (Leishmania amazonensis [27]): Active

O=c1cc(CO)occ1O [KOJIC ACID]
Activity (Leishmania amazonensis [28]): 79%
EC50 (Leishmania amazonensis [29]): 27.8 µg/mL (≈ 196 µM)
